Sampled rows, rich in hits. Any-hit rate of the full collection: about 1.4%.
Vif imaging: inhibitors of HIV Vif; 340,000 tested, 0.35% active; inhibition, % at 7.49 µM; HEK293T cells, Vif self-association by quenched fluorescence, imaging, 24 h; AID 602346; in the data active means inhibition above about 50%, passing the limit was not always enough; inconclusive means no clear call, values can overlap the other calls; inactive means below about 31%
Casp6 inh: caspase-6 (human) enzyme inhibition; P55212; purified caspase-6, Z-VEID-R110 cleavage fluorescence; inhibition, % at 12.5 µM; 350,000 tested, 0.53% active;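 active means mean inhibition across replicates at least about 35%, with every replicate also reaching that limit, limit read from the data; inconclusive means only one of the two criteria met; inactive means neither criterion met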;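 further: 0% = median of neutral control wells and 100% = no fluorescence left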
Target sequence (P55212 24-179 limits assumed): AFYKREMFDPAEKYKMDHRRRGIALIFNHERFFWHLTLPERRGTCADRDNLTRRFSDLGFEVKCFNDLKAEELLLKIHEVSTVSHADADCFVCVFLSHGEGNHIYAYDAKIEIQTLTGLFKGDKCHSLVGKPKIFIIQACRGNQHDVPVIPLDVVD
Target sequence (P55212 194-293 limits assumed): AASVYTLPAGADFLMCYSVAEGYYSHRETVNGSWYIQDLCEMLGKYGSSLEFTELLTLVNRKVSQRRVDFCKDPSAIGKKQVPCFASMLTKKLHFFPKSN
T cell modulator: modulates CD8 T cell binding to vesicles | 330,000 tested, 0.068% active | 2C CD8+ T cell-vesicle binding, flow cytometry; hits give low values | response (vesicle binding), % at 7 µM | AID 2052;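 active means response, share of CD8 T cells binding vesicles, and their 90th percentile fluorescence all below set limits, cut at about 80% in these data, passing the limit was not always enough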;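 further: values below 100% mean blocked vesicle binding to the CD8+ T cells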
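Benchmarks: naked versus QL9-loaded vesicles / Assay system: purified 2C TCR transgenic mouse naive CD8+ T cells / Technique: high-throughput flow cytometry with anti-B7-1 and anti-CD8 staining / Timing: Cell–vesicle co-incubation 1.5 h at 37 °C, staining 20 min on ice / Read-out: percent CD8+ FL2 mean versus row control / Probe or stimulus: QL9-loaded Drosophila micro-vesicles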
Myeloid diff 2: myeloid differentiation induction | calls only at 10 µM | ER-HoxA9 myeloid progenitors, lysozyme-GFP differentiation, flow cytometry | 360,000 tested, 1% active;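 active means normalized GFP-positive differentiation at or above the plate's own cutoff, the solvent-only control mean plus 3 SD; inconclusive means no clear call, values can overlap the other calls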;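 further: cells exposed to compound for four days before flow analysis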
An asterisk follows results filed as active; i = inactive; ? = inconclusive; / = no result shown; + = active, no number; ! = not active in a repeat.

SMILES	Vif imaging	Casp6 inh	T cell modulator	Myeloid diff 2
S=C(Nc1ccc2nsnc2c1)N1CCCC1	-3	47*	188	i
COc1ccc(/C(O)=C2/C(=O)C(=O)N(Cc3cccnc3)C2c2ccco2)cc1OC (centres undefined)	8	/	48*	i
O=C1CCCc2cc3c(ccc4ccccc43)cc21	-11	-2	/	i
COc1ccc(CCN(C)CC(O)c2ccccc2)cc1OC (centres undefined)	8	2	770	i
COc1ccc(OC)c(-c2cc(C(=O)Nc3cc(C)on3)no2)c1	63*	/	298	i
C/C(=N\N)c1c(-c2ccccc2)c2cc(C)ccc2[nH]c1=O	-3	0	61	i
COc1ccc2c3c(n(C)c2c1)[C@@H](CO)N(Cc1ccccc1)CC31CCN(S(=O)(=O)c2ccc(C)cc2)CC1	/	-4	/	/
O=C(N/N=C/C(Br)=C/c1ccccc1)c1cnccn1	-12	-3	379	+
COc1ccc(-c2cc(C(=O)O)c(C)o2)cc1OC	-7	/	i	i
Cc1onc(-c2ccccc2)c1C(=O)NC(=S)NNC(=O)c1ccccc1O	/	-2	446	+
CC(=O)N1CCCCN2[C@H](C1)[C@@H](c1ccc(C#Cc3ccccc3F)cc1)[C@@H]2CO	/	3	/	/
CCC(=O)N1[C@H](CO)[C@@H](c2ccc(-c3ccc(C#N)cc3)cc2)C12CN(C(C)=O)C2	/	0	/	/
CCC(=O)N(C)C[C@H]1Oc2cc(C#Cc3ccncc3)ccc2S(=O)(=O)N([C@H](C)CO)C[C@H]1C	/	-7	/	/
Cc1[nH]c2ccccc2c1CCNC(=O)c1ccc2c(c1[N+](=O)[O-])C(=O)c1ccccc1C2=O	-8	/	123	+
O=C1NN(c2ccccc2)C(=O)/C1=C/c1ccc(Sc2ccc(Cl)cc2)o1	1	40*	227	i
C[C@H](CO)N1C[C@H](C)[C@H](CN(C)CC2CC2)Oc2ncc(C#CC3(O)CCCC3)cc2C1=O	/	0	/	/
COc1ccc(C(=O)Nc2cccc(/C(C)=N/NC(=O)c3ccc([N+](=O)[O-])cc3)c2)cc1OC	-13	/	177	+
O=C1CC(=O)NC(SCC(=O)Nc2ccccc2[N+](=O)[O-])=N1	16	41*	352	i
O=C(CO)C(O)C(O)C(O)CO (centres undefined)	-4	0	402	+
Cc1ccc2c(CC(=O)NCc3ccco3)coc2c1C	-6	/	234	+
CCCN(C)C[C@H]1OCCCC[C@@H](C)Oc2ccc(NS(=O)(=O)c3ccccc3)cc2C(=O)N([C@@H](C)CO)C[C@H]1C	/	-1	/	/
Cn1cnc(S(=O)(=O)N2C[C@H](O)COC[C@H]3O[C@H](CC(=O)NC4Cc5ccccc5C4)CC[C@@H]32)c1	/	-1	/	/
COc1ccc(C(=O)N/N=C(/C)c2cccc(NC(=O)c3ccncc3)c2)cc1OC	6	1	176	i
COc1cc(-c2cnc3c(NC=O)cc(-c4cccc(NC(C)=O)c4)cn23)cc(OC)c1OC	73*	3	/	?
CC(C)c1nnc(N2C(=O)c3oc4ccccc4c(=O)c3C2c2ccco2)s1 (centres undefined)	-4	/	218	i
SMILES	Vif imaging	Casp6 inh	T cell modulator	Myeloid diff 2
C[C@]12c3[nH]c4cc(-c5ccco5)ccc4c3CCN1C(=O)[C@@H](CC(=O)NCCN1CCOCC1)C[C@@H]2C(=O)N1CCOCC1	/	-33	/	+
O=S(=O)(c1ccc(Cl)cc1)N1CCC(O)(c2cccnc2)CC1	8	/	0.0*	i
Cc1cc(C)nc(SCC(=O)Nc2ccccc2[N+](=O)[O-])n1	-5	/	288	i
O=C(CSc1nnc(-c2ccncc2)n1-c1ccccc1Cl)Nc1ccc(C(=O)O)cc1	-2	1	223	i
O=C(O)c1ccccc1C(=O)Nc1ccc(Oc2cccc3ccccc23)cc1	21	2	/	i
Fc1ccc(NC(=S)N/N=C/c2ccc(F)c(F)c2)c(F)c1	110*	1	936	i
CN(C)C(=O)C[C@H]1C=C[C@H](NC(=O)C2CCC2)[C@H](CO)O1	/	-4	/	/
COc1ccc(-n2ncc3c2CC(C)(C)CC3NC(=O)CCCN2CCCC2=O)cc1 (centres undefined)	3	-5	457	i
O=C(C1CCCC1)N1CCCCN2[C@H](C1)[C@H](c1ccc(C#CC3CC3)cc1)[C@@H]2CO	/	-3	/	/
COC(CNC(=O)c1ccc(CS(=O)(=O)c2ccc(C)cc2)o1)OC	-13	1	151	+
CCC(=O)N(C)C[C@@H]1Oc2cc(-c3cccc(F)c3)ccc2S(=O)(=O)N([C@@H](C)CO)C[C@H]1C	/	-3	/	/
